Source: PubChem
hERG protect: hERG (human) protection from proarrhythmic block; Q12809; CHO-hERG, FluxOR thallium flux, dofetilide IC70 present; activation (rescue from dofetilide block), less the hit threshold, % at 10 µM; 310,000 compounds, 0.51% hits; AID 1511;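 active = activation above the mean of controls blocked by dofetilide plus 5 SD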;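 note: thallium influx through hERG after potassium depolarization seen as dye fluorescence rise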
Kir21 inh: Kir2.1 (mouse) channel inhibition; P35561; HEK293-Kir2.1, FluxOR thallium flux fluorescence; stronger effect = lower value; B-score at 10 µM; 310,000 compounds, 0.85% hits;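 active = fluorescence ratio B-score at or below minus 3 SD of library scores, with starting-brightness B-score within 2 SD, cut at about -4.2 in these data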;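 note: channel flux triggered by added potassium and thallium sulfate stimulus; B-score of peak minus minimum fluorescence over baseline after thallium stimulus; more negative B-score means stronger Kir2.1 block with less thallium influx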
KCNK3 inh: human KCNK3 channel inhibition, primary screen | O14649 | CHO-KCNK3 thallium flux, FluxOR fluorescence; stronger effect = lower value | B-score at 10 µM | 340,000 compounds, 0.84% hits;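 active = B-score under library mean minus 4 SD, starting fluorescence ratio at most library mean plus 5 SD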;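 note: more negative B-score means stronger inhibition of thallium flux through KCNK3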
KCNQ1 block: human KCNQ1 channel inhibition | 310,000 compounds, 1.3% hits | P51787 | CHO-K1 KCNQ1, FluxOR thallium flux fluorescence; stronger effect = higher value | B-score at 10 µM;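 active = compounds whose thallium flux B-score, printed positive for inhibition, exceeds three library SD while starting fluorescence stays within three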;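 note: channel opened by potassium depolarization with thallium stimulus after 20 min compound exposure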
KCNQ1 pot: potentiates or activates the human KCNQ1 potassium channel. P51787. CHO-K1 KCNQ1, thallium flux FluxOR fluorescence; stronger effect = higher value. B-score at 10 µM. 310,000 compounds, 0.35% hits. AID 2648;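 active = fluorescence ratio B-score, a plate-corrected score, at least three library SD, with initial intensity B-score within 5 SD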
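System: Stable KCNQ1 CHO-K1 line | Incubation: 90 min dye loading and 20 min compound exposure, both at room temperature | Measure: Ratio B score | Medium: Assay buffer for compound exposure, DMSO matched across wells | Compound dosing: Single-concentration screen | Probe or stimulus: K+/Tl+ depolarizing stimulus | Measured by: Kinetic FluxOR fluorescence, 10 s baseline plus 110 s post-stimulus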
KCNK9 block: human KCNK9 channel inhibition; AID 488922; HEK293 KCNK9, FluxOR thallium flux fluorescence; stronger effect = lower value; 310,000 compounds, 1.2% hits; B-score at 10 µM; Q9NPC2;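 active = ratio B-score over 3 SD below the library mean, with starting fluorescence within 5 SD of its mean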;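 note: negative B-score means less thallium flux so channel inhibition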
Target sequence (Q9NPC2 whole entry, looked up): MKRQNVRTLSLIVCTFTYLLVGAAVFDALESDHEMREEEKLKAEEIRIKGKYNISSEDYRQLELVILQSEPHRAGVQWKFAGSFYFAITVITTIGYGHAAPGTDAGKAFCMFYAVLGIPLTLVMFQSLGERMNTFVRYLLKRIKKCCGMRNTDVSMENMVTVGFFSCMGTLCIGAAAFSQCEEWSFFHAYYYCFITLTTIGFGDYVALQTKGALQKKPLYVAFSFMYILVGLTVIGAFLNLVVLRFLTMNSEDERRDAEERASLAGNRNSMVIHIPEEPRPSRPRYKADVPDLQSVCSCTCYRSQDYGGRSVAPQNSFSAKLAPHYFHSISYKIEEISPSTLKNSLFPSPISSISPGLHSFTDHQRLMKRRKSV
KCNK9 block conf: confirmation of human KCNK9 potassium channel inhibitors | shares compounds with KCNK9 block | AID 492992 | inhibition, % at 10 µM | 4,900 compounds, 43% hits | HEK293 KCNK9 cells, FluxOR thallium flux fluorescence;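 active = thallium signal inhibited by more than 5 SD of the compound-free buffer control wells, on both duplicate plates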
Kir2-1 spec: mouse Kir2.1 off-target activity of KCNK9 modulators; AID 492993; Kir2.1 cells, FluxOR thallium flux fluorescence; shares compounds with KCNK9 block; 4,900 compounds, 4% hits; inhibition, % at 10 µM;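 active = thallium signal drop more than 5 SD beyond the mean of the no-compound control wells, seen in both duplicate plates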;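 note: signal is fluorescence rise after thallium addition divided by baseline fluorescence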
KCNK9 uninduced: second counter-screen for KCNK9 modulators: effect in non-induced cells; shares compounds with KCNK9 block; non-induced KCNK9-HEK293, FluxOR thallium flux; inhibition, % at 10 µM; 4,900 compounds, 40% hits; AID 492997;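 active = thallium signal drop beyond 5 SD of the untreated control mean, on both duplicate plates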
Numbers stand for hits; n = inactive; x = not tested or not shown. Most compounds without a hit are left out; they make up all but 3.7% or so of the library.

SMILES	hERG protect	Kir21 inh	KCNK3 inh	KCNQ1 block	KCNQ1 pot	KCNK9 block	KCNK9 block conf	Kir2-1 spec	KCNK9 uninduced
Cc1nnc(NC(=O)Cn2nc(C)c3ccccc3c2=O)s1	n	n	n	n	n	n	x	x	x
Cc1ccc(C(=O)NC(C)c2ccc(F)cc2)cc1 (stereo unspecified)	n	n	n	n	n	n	x	x	x
S=C(c1ccco1)N1CCOCC1	x	x	n	x	x	x	x	x	x
COC(=O)c1sc(-c2cccs2)cc1N	n	n	n	n	n	n	x	x	x
Cc1cc(C)cc(NC(=O)CN2C(=O)COc3ccc(S(=O)(=O)N4CCCC4)cc32)c1	n	n	n	n	n	n	x	x	x
O=C1C(Cl)=C(N2CCN(Cc3ccccc3)CC2)C(=O)N1Cc1ccccc1	n	n	n	n	n	n	n	n	n
COc1ccc(CN2C(=O)[C@H]3Cc4c([nH]c5ccccc45)C(C)(C)N3C2=O)cc1	n	n	n	n	n	n	n	n	n
COc1ccc(NC(=O)c2c3c(nc4ccccc24)CCC3)cc1S(=O)(=O)N1CCOCC1	n	n	n	n	n	n	x	x	x
Cc1ccc2nc3c(c(Nc4ccc(O)cc4)c2c1)CCC3	n	n	n	n	n	n	x	x	x
FCCCOc1ccc(/C=N/OCc2ccc(Cl)cc2Cl)cc1	n	n	n	n	n	n	n	n	n
O=C(CSc1ccc(Br)c2cccc(Cl)c12)Nc1ccc(S(=O)(=O)Nc2nccs2)cc1	n	n	n	n	n	n	n	n	n
COc1ccccc1OCCOCCOc1ccccc1Cl	n	n	n	n	n	n	n	n	n
COC(=O)c1cc(NC(=O)C(C)c2ccc(CC(C)C)cc2)ccc1O (stereo unspecified)	n	n	n	n	n	n	n	n	n
Cc1ccnc(Nc2nc(-c3c(C)nc4sccn34)cs2)c1	n	n	n	n	n	-17	40%	n	28%
CCn1c(C)c(C(C)=O)c(N2CCCCC2)nc1=S	n	n	n	n	n	n	x	x	x
CN(C)c1ccccc1C(=O)N1CCCC(C(=O)c2ccc3ccccc3c2)C1 (stereo unspecified)	n	n	n	n	n	n	n	n	n
O=C(CCNc1cc(Cl)cc(Cl)c1)c1cccs1	n	n	n	n	n	-8.7	n	n	38%
CCc1ccccc1NC(=O)CN1CCN(C(=O)CN2C(=O)NC3(CCCC3)C2=O)CC1	x	x	n	x	x	x	x	x	x
COCCN(CCOC)c1nc(-c2ccccc2)nc2ccccc12	n	n	n	n	n	n	x	x	x
Clc1ccccc1-c1ccc(CN2CCN(c3ccccc3)CC2)o1	n	n	n	n	n	n	n	n	n
CCCCNC(=O)c1c(CSc2ccc(Cl)cc2)noc1C(=O)NCc1ccccc1	n	n	n	n	n	n	n	n	n
CC(=O)c1ccc(C(=O)N2CCCC(C(=O)c3ccc(Cl)cc3)C2)s1 (stereo unspecified)	n	n	n	n	n	n	n	n	n
COc1ccc(S(=O)(=O)N2CCN(c3cnccn3)CC2)cc1OC	x	x	n	x	x	x	x	x	x
COc1ccc(NC(=O)CN2CCN(c3c(C)cccc3C)CC2)cc1	n	n	n	n	n	n	n	n	n
CCOC(=O)c1ccccc1NC(=O)c1ccc(F)cc1	n	n	n	n	n	n	x	x	x
SMILES	hERG protect	Kir21 inh	KCNK3 inh	KCNQ1 block	KCNQ1 pot	KCNK9 block	KCNK9 block conf	Kir2-1 spec	KCNK9 uninduced
O=C(O)c1ccc(COc2ccc(Cl)cc2)o1	n	n	n	n	n	n	x	x	x
Cn1c(=O)c(C(=O)NCCCc2ccccc2)c(O)c2ccccc21	n	n	n	n	n	n	n	n	28%
CCOC(=O)c1nc(Nc2ccccc2)c2ccccc2n1	n	n	n	n	n	n	x	x	x
CCOC(=O)CSc1nc2c(sc(=S)n2-c2ccc(OCC)cc2)c(=O)[nH]1	n	n	n	n	n	n	x	x	x
CN(C)CCNC(=O)c1c(CSc2ccc(Cl)cc2)noc1C(=O)NCc1ccccc1	n	n	n	n	n	n	x	x	x
CC(/C=C1\SC(=S)N(NS(=O)(=O)c2ccc(C)cc2)C1=O)=C\c1ccccc1	n	n	n	n	39	n	n	n	n
Cc1ccccc1NCC(=O)Nc1cc(S(=O)(=O)N2CCCCC2)ccc1C	x	x	n	x	x	x	x	x	x
CCOC(=O)c1ccccc1N/C=C/C(=O)c1ccccc1	n	n	n	n	n	-15.8	69.0%	n	35.5%
COc1cc2c(cc1NC(=O)CN(C)Cc1nc3ccccc3c(=O)[nH]1)oc1ccccc12	n	n	n	n	n	n	x	x	x
COc1ccc2[nH]cc(CCn3ccc(O)c(C/C=C/c4ccccc4)c3=O)c2c1	n	n	n	n	n	n	x	x	x
CCOc1ccc(CN2CCN(CC(O)Cn3c4ccccc4c4ccccc43)CC2)cc1 (stereo unspecified)	n	n	n	n	n	n	x	x	x
CCN(C(=O)CSc1nc(-c2ccccc2)c(-c2ccccc2)[nH]1)C1CCS(=O)(=O)C1 (stereo unspecified)	n	n	n	n	n	n	x	x	x
Cc1cccc(-c2noc(CN(C)C(=O)COc3ccccc3)n2)c1	n	n	n	n	n	n	x	x	x
C=C(C(=O)c1ccccc1)C(CC(=O)c1ccccc1)c1ccccc1 (stereo unspecified)	n	n	n	n	n	-13	45%	n	44%
O=C(NCc1ccccc1)c1onc(CSc2ccccc2)c1C(=O)NCc1ccccc1	n	n	n	n	n	n	n	n	n
O=C(OCc1cc(Cl)cc2c1OCOC2)c1cccnc1Cl	x	x	n	x	x	x	x	x	x
O=C(CSc1nnc(CNC(=O)c2cccs2)o1)Nc1ccccc1C(F)(F)F	n	n	n	n	n	n	x	x	x
CC(Sc1nnc2ccccn12)C(=O)Nc1ccc2c(c1)OCO2 (stereo unspecified)	n	n	n	n	n	n	x	x	x
CCN(CCO)c1nc(NCc2ccccc2)c2cnn(C)c2n1	n	n	n	n	n	n	x	x	x
Cc1nc2ccc(NC(=O)c3ccc([N+](=O)[O-])cc3)cc2s1	n	n	n	n	n	n	n	n	n
Cc1ccccc1NC(=S)N(Cc1ccco1)C(C)c1cccs1 (stereo unspecified)	n	n	n	n	n	n	x	x	x
Fc1ccc(CSc2nnc(-c3cnccn3)n2Cc2ccco2)cc1	n	n	n	n	n	n	x	x	x
CCNC(=S)N(CCc1c(C)[nH]c2ccc(F)cc12)Cc1cccnc1	n	n	n	n	n	n	x	x	x
